Compounds with a hit are over-represented: about 5.6% of the library has one in this group of screens.
CHOP inhibitor: CHOP inhibition in unfolded protein response; inhibition, % at 10 µM; AID 2732; 3.8% of 220,000 active; CHO-K1 CHOP-promoter luciferase, tunicamycin-induced, 15-18 h;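 active = compounds that reduced the stress-induced luciferase reporter signal by more than about 70% of percent inhibition, limit read from the data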;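 also: 0% = tunicamycin plus vehicle and 100% = wells without tunicamycin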
UPR XBP1 act: adaptive UPR (XBP1) activation | CHO-XBP1 luciferase reporter, IRE1-XBP1 UPR activation, luminescence; percent of tunicamycin response, DMSO as zero | activation, % at 20 µM | 0.33% of 330,000 active | AID 463104;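 active = versus positive control, 20 µM dose yields 30% or more activation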;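 also: 100% = tunicamycin at 10 µg/mL and 0% = DMSO only wells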
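Test system: CHO-XBP1 luciferase reporter cells | Buffer or medium: Serum-containing F12 medium, 10% FBS | Schedule: 6 h compound exposure at 37 °C, 5% CO2 | Detection: Steady-Glo luciferase glow luminescence, 10 min after reagent addition | Read-out basis: Activation, % of tunicamycin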
UPR CHOP act: apoptotic UPR (CHOP) activation; activation, % at 10 µM; CHO-CHOP luciferase reporter, luminescence; percent of tunicamycin response over DMSO baseline; 0.34% of 330,000 active;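 active = at 10 µM dose, activation of 40% or more, normalized to positive control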;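 also: 100% = tunicamycin at 10 µg/mL and 0% = DMSO alone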
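Evaluation: % reporter activation, DMSO baseline versus tunicamycin full activation; System: CHO-CHOP luciferase reporter cell line; Input: 500 cells/well; Incubation: 6 h compound treatment, 37 °C; Measured by: Steady-Glo luciferase luminescence; Dosing: one dose, 10 µM in 0.5% DMSO; Buffer or medium: F12 medium, 10% FBS; Benchmarks: positive tunicamycin 10 µg/mL, negative DMSO alone.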
MPTP inh: blocks calcium-induced mitochondrial swelling. isolated mouse mitochondria, Ca2+ swelling absorbance, 30 min. inhibition, % at 10 µM. 1.4% of 360,000 active;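 active = inhibition of 50% or more, scaled per plate between neutral and stimulator controls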;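 also: 0% = DMSO wells given calcium and 100% = 1 mM EGTA wells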
GRIN3A LBD mod: modulates the human NR3A ligand-binding domain; NR3A LBD differential scanning fluorimetry, Tm shift; 0% = protein alone, 100% = glycine-bound protein; Tm shift relative to glycine control, % at 25 µM; 2.5% of 340,000 active; AID 1259313;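 active = melting temperature shift of at least 10% of the positive control shift, at one fixed dose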
aDG glyco up: alpha-DG glycosylation activation. 0.22% of 360,000 active. Pro5-aDG cells, alpha-DG glycosylation AlphaScreen (IIH6); 0% Pro5, 100% B10-LARGE cell signal. activation, % at 10 µM;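 active = activation of at least 8% versus controls, or a plate z-score of at least 8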;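 also: Pro5 are CHO cells carrying HIG-tagged alpha-DG that lacks glycosylation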
MPTP counter: membrane potential counter-screen of mitochondrial pore inhibitors | shares compounds with MPTP inh | isolated mitochondria, Rhodamine 123 fluorescence | inhibition, % at 10 µM | 78% of 5,000 active | AID 624504; in the data active = inhibition above about 22%;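 also: 0% = DMSO vehicle and 100% = positive control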
MPTP abs DR: dose response confirmation of mitochondrial permeability transition pore inhibitors; shares compounds with MPTP inh; isolated mitochondria swelling, absorbance; IC50, µM; 58% of 780 active; AID 651561; in the data active = IC50 below about 20 µM
MPTP cs DR: active in counter-screen for permeability transition pore inhibitors; shares compounds with MPTP inh; isolated mitochondria counterscreen, fluorescence read-out; IC50, µM; 49% of 780 active; AID 651564; in the data active = IC50 below about 80 µM
Starred values were filed as active, the others as inactive; / = no result shown.

SMILES	CHOP inhibitor	UPR XBP1 act	UPR CHOP act	MPTP inh	GRIN3A LBD mod	aDG glyco up	MPTP counter	others
CN1/C(=C\C=C2/SC(=S)N(CC(=O)O)C2=O)C(C)(C)c2ccccc21	14	-1	-2	75*	0	0	12
CCC(C)[C@H]1CN=C(N)N1CCc1cccc2ccccc12 (stereo partly specified)	/	0	1	90*	-4	0	0	MPTP abs DR=6.5*;MPTP cs DR=30*
CC(=O)Cc1nsc(NC(=O)c2ccc(-c3ccc(Cl)cc3Cl)o2)n1	13	1	1	54*	6	3	38*
COc1ccc(C(=O)Nc2ccc3oc(-c4cccc(F)c4)nc3c2)cc1OC	34	-1	0	0	2	0	/
CC/C(=N\Nc1ccc([N+](=O)[O-])cc1)c1ccccc1	75*	2	1	65*	-2	1	63*
CN(C)c1cccc(N(C)C)c1CNC(=O)NC(=O)c1c(F)cccc1F	/	-2	4	-3	-1	0	/
O=C(COC(=O)/C=C/c1ccc(S(=O)(=O)N2CCc3ccccc32)cc1)NC1CCS(=O)(=O)C1 (stereo unspecified)	-14	-2	-1	-1	2	0	/
CCCN(CC(=O)Nc1cc(Cl)ccc1Cl)C(=O)c1ccccn1	/	0	0	-1	3	0	/
CCCN(CCC)S(=O)(=O)c1ccc(C(=O)Nc2nc(-c3ccccc3)c(C(=O)OCC)s2)cc1	16	-2	-2	80*	20*	1	5	MPTP abs DR=14*;MPTP cs DR=12*
O=[N+]([O-])c1cccc(-c2ccn[nH]2)c1	8	2	1	1	2	0	/
CC(=O)c1cccc(NC(=O)Nc2cnn(Cc3ccc(Cl)cc3Cl)c2)c1	56	1	-1	73*	14*	0	71*
c1csc(CNc2ncnc3sccc23)c1	/	0	4	90*	2	4	73*
CCOc1ccccc1N(CC(=O)NC1CCCC1)S(=O)(=O)c1ccc(C)cc1	/	-1	0	-1	1	0	/
CCc1ccccc1NC(=O)CN1CCN(CC(=O)NCc2ccc(Cl)cc2)CC1	/	-1	1	-1	1	0	/
O=[N+]([O-])c1cccc(N/N=C/c2cc([N+](=O)[O-])ccc2O)c1	95*	1	1	64*	31*	0	61*
Cc1cc(C)cc(OCC(O)CN2CCC(CN3C(=O)c4cccc5cccc(c45)C3=O)CC2)c1 (stereo unspecified)	/	0	0	98*	-3	1	100*
C#CCOCCOCCOCCNc1nc(N2CCN(C(=O)CCCCCCCCCCNC(=O)Cn3cc(CCCCCN)nn3)CC2)nc(N2CCN(C(=O)CCCCCCCCCCNC(=O)[C@H]([C@@H](C)CC)n3cc(CCCCCN)nn3)CC2)n1	/	14	-1	163*	28*	0	101*
C=CCN(C)CC/C=C1\c2ccccc2CSc2ccccc21	37	-4	-2	74*	0	1	-2	MPTP abs DR=18*;MPTP cs DR=74*
CCCCNC(=O)c1onc(CSc2ccc(F)c(F)c2)c1C(=O)NCCCC	/	-1	-3	2	-14	0	/
CSCCC(NC(=O)c1ccco1)C(=O)NCc1ccc2c(c1)OCO2 (stereo unspecified)	/	3	0	-2	5	0	/
C=CCn1c(SCC(=O)Nc2ccc(C(=O)OCC)cc2)nnc1-c1sc(N)nc1C	27	2	3	-4	1	0	/
Cc1ccc(/C=N/N2CCN(c3ccccc3)CC2)cc1	-9	2	6	0	-1	0	/
COc1cccc(C(=O)NCCSc2ccc(F)cc2)c1	2	5	4	-1	-1	1	/
CCCc1c(NC(=O)Nc2ccc(Cl)cc2Cl)cnn1-c1ccccc1	3	2	0	83*	-9	0	76*
CCCOC(=O)c1ccc(Oc2cn[nH]c2-c2ccc(OCC(=O)NN)cc2O)cc1	2	-2	2	14	-7	0	/
SMILES	CHOP inhibitor	UPR XBP1 act	UPR CHOP act	MPTP inh	GRIN3A LBD mod	aDG glyco up	MPTP counter	others
Cc1ccnc(Nc2nc(-c3c(C)nc4sccn34)cs2)c1	-10	10	3	63*	16*	2	21*
O=C(N/N=C/c1cc([N+](=O)[O-])ccc1O)C12CC3CC(CC(C3)C1)C2	22	2	-2	78*	-4	0	54*
O=C(O)/C=C/c1ccc(OCc2cccc(F)c2)cc1	36	-3	-1	0	1	0	/
COCCNC(=O)C1(C)CCN(C(=O)c2ccc3sccc3c2)C1 (stereo unspecified)	/	/	/	0	/	2	/
O=C(Nc1ccc(Cl)cc1)C1=Cc2cc(Cl)ccc2OC1	64	-1	-4	99*	26*	0	113*
CCc1ccccc1NC(=O)c1cc(S(=O)(=O)N2CCc3ccccc32)cn1C	/	-2	1	1	0	0	/
O=C1OC(c2ccccc2)(c2cc(Br)ccc2O)c2ccccc21 (stereo unspecified)	/	/	/	76*	3	0	97*
CC1=[N+](C)c2c(ccc3cccnc23)C1(C)C	75*	/	/	95*	-2	3	82*
CCC(c1nnnn1-c1ccc2c(c1)OCCO2)N1CCN(CC)CC1 (stereo unspecified)	/	/	/	-1	/	0	/
CC(=O)Nc1ccc(S(=O)(=O)NCCC(=O)OCC(=O)c2ccc(Br)cc2)cc1	/	-2	1	59*	1	0	87*
CC(=O)c1cn(CCOc2cc(C)ccc2C)c2ccccc12	/	-3	6	97*	0	1	83*
O[C@@H](c1cc(C(F)(F)F)nc2c(C(F)(F)F)cccc12)[C@H]1CCCCN1	/	15	3	97*	2	1	-21
COC1=CC(=O)[C@@]2([C@@H]1O)[C@@H](Cl)C[C@]13C(OC)=C(OC)C(=O)C[C@]21CCN3C	/	0	-1	0	-2	0	/
CC(=NNC(=S)Nc1cccc(C)c1)c1ccccn1	/	/	/	52*	-2	0	62*
O=C(CSc1cccc[n+]1[O-])Nc1ccc([N+](=O)[O-])cc1Cl	1	2	1	2	1	0	/
Cc1nn(-c2ccccc2)c(Cl)c1C(=O)NC1CCCCC1	3	-2	1	-1	0	1	/
CC(C)Cc1nnc(NC(=O)CCc2c[nH]c3ccccc23)s1	10	1	0	-1	-6	0	/

Source: PubChem BioAssay
